Assay results published in ChEMBL document CHEMBL5724801, “EUbOPEN Chemogenomics Library - Multiplex” (2024).
Where “and” joins values, the source holds several entries; their conditions need not be identical. Equal values may be shown once.

System: Fibroblast
Assay: Multiplex assay against human fibroblast
Format: toxicity, cell-based
Procedure, shortened: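 Live cells carried four stains from seeding: Hoechst33342, BioTracker Green Microtubule Cytoskeleton Dye, MitoTracker Red and Annexin V Alexa Fluor 680. They were imaged on a CQ1 microscope at 37°C and 5% CO2 after compound addition. Using CellPathfinder machine-learning gating, cells were split into Hoechst high-intensity objects or normal cells, normal cells into healthy, pyknosed or fragmented nuclei, and pyknosed cells into mitotic or apoptotic; tubulin, mitochondrial-mass and membrane-permeability phenotypes are per cents of healthy-nucleus cells.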

[1] = 12 h, 1 µM, compound concentration 1 uM
[2] = 12 h, 10 µM, compound concentration 10 uM
[3] = 24 h, 1 µM, compound concentration 1 uM
[4] = 24 h, 10 µM, compound concentration 10 uM
[5] = 48 h, 1 µM, compound concentration 1 uM
[6] = 48 h, 10 µM, compound concentration 10 uM

Which results are given for `Cn1cnc(-c2cnc(O[C@H]3CCN(C(=O)Cc4ccc(OC(F)(F)F)cc4)C[C@H]3F)c(C(N)=O)c2)c1`?
Population Apoptotic (%) [1]: 14%; Population Healthy Nuclei (%) [1]: 57.67% and 77.82%; Population Hoechst High Intensity Objects (%) [1]: 0%; Population Mitotic Cells (%) [1]: 86% and 87.5%; Population Normal (%) [1]: 100%; Population Pyknosed Nuclei (%) [1]: 26.46% and 13.39%; Population Apoptotic (%) [2]: 14.93% and 26.53%; Population Healthy Nuclei (%) [2]: 58.85% and 71.95%; Population Hoechst High Intensity Objects (%) [2]: 0%; Population Mitotic Cells (%) [2]: 85.07% and 73.47%; Population Normal (%) [2]: 100%; Population Pyknosed Nuclei (%) [2]: 29.65% and 22.17%; Population Apoptotic (%) [3]: 8.89% and 19.35%; Population Healthy Nuclei (%) [3]: 68.08% and 79.62%; Population Hoechst High Intensity Objects (%) [3]: 0%; Population Mitotic Cells (%) [3]: 91.11% and 80.65%; Population Normal (%) [3]: 100%; Population Pyknosed Nuclei (%) [3]: 21.13% and 11.7%; Population Healthy Nuclei (%) [4]: 69.48% and 75.54%; Population Hoechst High Intensity Objects (%) [4]: 0%; Population Mitotic Cells (%) [4]: 93.62% and 75.76%; Population Normal (%) [4]: 100%; Population Pyknosed Nuclei (%) [4]: 18.88% and 11.87%; Population Apoptotic (%) [5]: 25%; Population Healthy Nuclei (%) [5]: 78.48% and 79.12%; Population Hoechst High Intensity Objects (%) [5]: 0%; Population Mitotic Cells (%) [5]: 75% and 83.33%; Population Normal (%) [5]: 100%; Population Pyknosed Nuclei (%) [5]: 8.44% and 6.59%; Population Apoptotic (%) [6]: 33.33% and 57.14%; Population Healthy Nuclei (%) [6]: 77.93% and 84.75%; Population Hoechst High Intensity Objects (%) [6]: 0%; Population Mitotic Cells (%) [6]: 66.67% and 42.86%; Population Normal (%) [6]: 100%; Population Pyknosed Nuclei (%) [6]: 3.1% and 4.96%

Which results are given for `CC[C@H](Nc1ncnc2[nH]cnc12)c1nc2cccc(F)c2c(=O)n1-c1ccccc1` [IDELALISIB]?
Population Apoptotic (%) [1]: 12.5% and 30.56%; Population Fragmented Nuclei (%) [1]: 8.54% and 3.76%; Population Healthy Nuclei (%) [1]: 58.94% and 76.88%; Population Hoechst High Intensity Objects (%) [1]: 7.17% and 0%; Population Membrane Permeable-Phenotype (%) [1]: 3.45% and 2.8%; Population Mitochondria Different-Phenotype (%) [1]: 10.34% and 11.89%; Population Mitotic Cells (%) [1]: 87.5% and 69.44%; Population Normal (%) [1]: 92.83% and 100%; Population Pyknosed Nuclei (%) [1]: 32.52% and 19.35%; Population Tubulin-Different-Phenotype (%) [1]: 22.76% and 24.48%; Total Cell Count [1]: 265 and 186; Population Apoptotic (%) [2]: 7.84% and 18.6%; Population Fragmented Nuclei (%) [2]: 13.24% and 8.44%; Population Healthy Nuclei (%) [2]: 63.47% and 72.44%; Population Hoechst High Intensity Objects (%) [2]: 0%; Population Membrane Permeable-Phenotype (%) [2]: 11.51% and 11.04%; Population Mitochondria Different-Phenotype (%) [2]: 16.55% and 16.56%; Population Mitotic Cells (%) [2]: 92.16% and 81.4%; Population Normal (%) [2]: 100%; Population Pyknosed Nuclei (%) [2]: 23.29% and 19.11%; Population Tubulin-Different-Phenotype (%) [2]: 53.24% and 61.96%; Total Cell Count [2]: 219 and 225; Population Apoptotic (%) [3]: 12.5% and 29.41%; Population Fragmented Nuclei (%) [3]: 8.53% and 9.31%; Population Healthy Nuclei (%) [3]: 69.77% and 82.35%; Population Hoechst High Intensity Objects (%) [3]: 5.84% and 0%; Population Membrane Permeable-Phenotype (%) [3]: 6.11% and 1.79%; Population Mitochondria Different-Phenotype (%) [3]: 3.89% and 7.14%; Population Mitotic Cells (%) [3]: 87.5% and 70.59%; Population Normal (%) [3]: 94.16% and 100%; Population Pyknosed Nuclei (%) [3]: 21.71% and 8.33%; Population Tubulin-Different-Phenotype (%) [3]: 16.67% and 20.24%; Total Cell Count [3]: 274 and 204; Population Apoptotic (%) [4]: 8.33% and 21.88%; Population Fragmented Nuclei (%) [4]: 9.91% and 5.37%; Population Healthy Nuclei (%) [4]: 73.87% and 79.02%; Population Hoechst High Intensity Objects (%) [4]: 0%; Population Membrane Permeable-Phenotype (%) [4]: 9.15% and 6.79%; Population Mitochondria Different-Phenotype (%) [4]: 15.24% and 12.35%; Population Mitotic Cells (%) [4]: 91.67% and 78.12%; Population Normal (%) [4]: 100%; Population Pyknosed Nuclei (%) [4]: 16.22% and 15.61%; Population Tubulin-Different-Phenotype (%) [4]: 46.95% and 64.2%; Total Cell Count [4]: 222 and 205; Population Apoptotic (%) [5]: 40.74% and 37.5%; Population Fragmented Nuclei (%) [5]: 8.52% and 5.13%; Population Healthy Nuclei (%) [5]: 81.48% and 90.77%; Population Hoechst High Intensity Objects (%) [5]: 7.22% and 0%; Population Membrane Permeable-Phenotype (%) [5]: 1.36% and 3.39%; Population Mitochondria Different-Phenotype (%) [5]: 11.36% and 3.39%; Population Mitotic Cells (%) [5]: 59.26% and 62.5%; Population Normal (%) [5]: 92.78% and 100%; Population Pyknosed Nuclei (%) [5]: 10% and 4.1%; Population Tubulin-Different-Phenotype (%) [5]: 9.09% and 16.95%; Total Cell Count [5]: 291 and 195; Population Apoptotic (%) [6]: 25% and 23.81%; Population Fragmented Nuclei (%) [6]: 12.65% and 4.81%; Population Healthy Nuclei (%) [6]: 82.45% and 85.1%; Population Hoechst High Intensity Objects (%) [6]: 0%; Population Membrane Permeable-Phenotype (%) [6]: 3.96% and 10.73%; Population Mitochondria Different-Phenotype (%) [6]: 11.39% and 11.3%; Population Mitotic Cells (%) [6]: 75% and 76.19%; Population Normal (%) [6]: 100%; Population Pyknosed Nuclei (%) [6]: 4.9% and 10.1%; Population Tubulin-Different-Phenotype (%) [6]: 30.2% and 57.06%; Total Cell Count [6]: 245 and 208
